Source: PubChem BioAssay
Rows were chosen to be rich in hits. Some 3.5% of all compounds tested hit in one or more screens of this group.
MrgX1 PAM: human MrgX1 positive allosteric modulation, primary screen. 310,000 compounds, 0.63% hits. MrgX1-HEK293, Fluo-4 calcium flux, FDSS; stronger effect = higher value. Q96LB2. B-score at 10 µM;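 active = plate-corrected calcium response at least 3 library SD above typical, normal starting fluorescence, not activating the receptor alone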;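 note: compound read alongside a low EC10 to EC30 dose of BAM8-22 agonist; peak minus trough fluorescence over baseline measured at the second addition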
Target sequence (Q96LB2 whole entry, looked up): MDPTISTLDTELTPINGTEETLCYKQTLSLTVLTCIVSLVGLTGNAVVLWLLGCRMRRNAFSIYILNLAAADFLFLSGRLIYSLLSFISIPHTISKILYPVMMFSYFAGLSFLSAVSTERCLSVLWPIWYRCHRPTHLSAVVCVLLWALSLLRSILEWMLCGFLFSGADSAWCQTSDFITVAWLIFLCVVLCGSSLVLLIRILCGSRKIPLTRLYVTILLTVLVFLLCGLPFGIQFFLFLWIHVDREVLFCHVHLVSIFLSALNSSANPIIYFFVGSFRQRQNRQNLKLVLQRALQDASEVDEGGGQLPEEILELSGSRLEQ
MrgX1 antag: antagonists of human MrgX1 receptor | B-score at 10 µM | 310,000 compounds, 1.3% hits | Q96LB2 | MRGX1-HEK293 calcium flux, Fluo-4, BAM8-22 antagonism; stronger effect = lower value;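 active = calcium-response B-score plate-corrected more than 3 library SD below zero, starting fluorescence within 5 deviations, no agonist response on first addition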;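 note: peak minus trough fluorescence over baseline after final BAM8-22 challenge near maximal dose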
RGS4 inh: human RGS4 inhibition; P49798; HEK293 M3R/RGS4 inducible, Fluo-4 calcium flux; stronger effect = higher value; triggered by carbachol at its EC20; B-score at 10 µM; 310,000 compounds, 0.45% hits; AID 463165;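 active = B-score, a plate-corrected calcium signal, over three deviations above library mean, with baseline fluorescence within five deviations of library mean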;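 note: RGS4 expression induced by doxycycline in cells with stable M3 receptor; B-score is computed from the integrated fluorescence ratio over baseline after carbachol; higher B-score means a larger calcium signal and so more RGS4 inhibition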
Target sequence (P49798 whole entry, looked up): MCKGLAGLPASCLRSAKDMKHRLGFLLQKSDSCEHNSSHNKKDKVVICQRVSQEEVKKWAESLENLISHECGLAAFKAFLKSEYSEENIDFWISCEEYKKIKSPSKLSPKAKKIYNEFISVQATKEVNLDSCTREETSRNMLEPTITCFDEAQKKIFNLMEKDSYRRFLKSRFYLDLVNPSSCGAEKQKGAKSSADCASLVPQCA
MrgX1 agonist: human MrgX1 receptor agonism, primary screen; Q96LB2; MrgX1-HEK293 cells, Fluo-4 calcium fluorescence, agonist mode; stronger effect = higher value; B-score at 10 µM; 310,000 compounds, 0.44% hits; AID 588627;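 active = calcium response B-score plate-corrected fluorescence ratio at least 3 library SD, with starting fluorescence B-score inside 5 SD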
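Test system: HEK293 cells stably expressing human MrgX1 receptor; amount: 15,000 cells per well; doses: compound delivered in addition one of three; times: overnight plating before 1 h dye loading; detection: Fluo-4 NW calcium-flux fluorescence, kinetic read; read-out basis: B-scored fluorescence response ratio; controls: positive and negative controls per plate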
RGS4 pot: RGS4 potentiation or activation; HEK293 M3R/inducible RGS4, carbachol calcium flux Fluo4; stronger effect = lower value; B-score at 10 µM; 310,000 compounds, 0.92% hits;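 active = B-score of the integrated calcium signal more than 4 SD below the library mean, with starting fluorescence not abnormally high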;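 note: negative B-score means reduced calcium response which marks RGS4 activation or potentiation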
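test system = HEK293 cells with stable M3R and inducible RGS4 | schedule = recording 10 s baseline at 1 Hz, 100 s post-agonist | technique = Fluo4-AM (2 µM) calcium-flux fluorescence, kinetic read | measure = Agonist-evoked peak-minus-minimum fluorescence over baseline, integrated ratio, B score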
MrgX1 PAM conf: confirmation of human MrgX1 receptor positive allosteric modulators; shares compounds with MrgX1 PAM; MrgX1-HEK293, Fluo-4 calcium fluorescence, FDSS; activation (ratio percentage), % at 10 µM; 1,200 compounds, 13% hits;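 active = ratio at least 3 SD above the weak peptide control, stable starting fluorescence, no direct agonism earlier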;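 note: compound followed by low BAM8-22 agonist challenge near EC20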
HEK293 Ca flux: activity in parental HEK293 cells lacking MrgX1; shares compounds with MrgX1 antag; Fluo-4 calcium fluorescence, FDSS; fluorescence ratio F(max-min)/F0 at 10 µM; 4,000 compounds, 2% hits; AID 624111;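 active = duplicate-averaged calcium fluorescence ratio at least three times the standard deviation of buffer wells, a nonspecific response in parental cells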
HEK293 Ca counter: counter-screen for MrgX1 allosteric activators: effect in parental HEK293 cells. parental HEK293 calcium flux, Fluo-4 fluorescence ratio; stronger effect = higher value. shares compounds with MrgX1 antag. fluorescence ratio F(max-min)/F0 at 10 µM. 4,000 compounds, 0.4% hits;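 active = calcium fluorescence ratio, averaged over duplicates, at least 3 SD of the buffer-well ratio, meaning a nonspecific response in receptor-free cells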;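 note: untransfected parental HEK293 lacking MrgX1 used as counterscreen for MrgX1 allosteric activators; fluorescence change taken during the second addition on a kinetic imager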
HEK293 Ca cntr2: MrgX1 activator counter-screen hit in parental HEK293 cells; Fluo-4 calcium fluorescence (FDSS); stronger effect = higher value; fluorescence ratio F(max-min)/F0 at 10 µM; 4,000 compounds, 8.7% hits; shares compounds with MrgX1 antag;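 active = calcium fluorescence ratio at least three times the spread of buffer wells, meaning a non-specific response in parental cells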
* marks the source's active call; other numbers are inactive results.

For COc1ccc(OC(C)c2ccc(C#N)c(=O)[nH]2)cc1 (stereo unspecified) the results were MrgX1 PAM inactive, MrgX1 antag inactive, RGS4 inh inactive, MrgX1 agonist inactive and RGS4 pot inactive.
Screening CN(C)c1ccc(C(CNS(=O)(=O)c2ccc([N+](=O)[O-])cc2)N2CCCC2)cc1 (stereo unspecified) returned MrgX1 PAM inactive, MrgX1 antag inactive, RGS4 inh inactive, MrgX1 agonist inactive and RGS4 pot inactive.
For Cc1nc2cc(C(=O)O)ccc2n1-c1ccccc1 the results were MrgX1 PAM inactive, MrgX1 antag inactive, RGS4 inh inactive, MrgX1 agonist inactive and RGS4 pot inactive.
`Cc1ccc(CCNC(=O)C2CCCN(S(=O)(=O)N3CC(C)CC(C)C3)C2)cc1` (stereo unspecified) gave MrgX1 PAM inactive, MrgX1 antag inactive, RGS4 inh inactive, MrgX1 agonist inactive and RGS4 pot inactive.
Screening CCCCc1cc(=O)oc2cc(OC(C)C(=O)NCc3ccccn3)c(Cl)cc12 (stereo unspecified) returned MrgX1 PAM 13.5*, MrgX1 antag inactive, RGS4 inh inactive, MrgX1 agonist inactive, RGS4 pot inactive, MrgX1 PAM conf inactive, HEK293 Ca flux inactive, HEK293 Ca counter inactive and HEK293 Ca cntr2 inactive.
Screening O=C(NCCO)C(=O)Nc1cc2c3c(c1)CCN3C(=O)CC2 returned MrgX1 PAM inactive, MrgX1 antag inactive, RGS4 inh inactive, MrgX1 agonist inactive and RGS4 pot inactive.
CC1CC(C)CN(C(=O)c2cc(S(=O)(=O)N3CCCCC3)ccc2Cl)C1 (stereo unspecified) was read as MrgX1 PAM inactive, MrgX1 antag inactive, RGS4 inh inactive, MrgX1 agonist inactive and RGS4 pot inactive.
`O=C(CSc1nnc(NC(=O)C2CC(=O)N(c3ccc(F)cc3)C2)s1)NCC1CCCO1` (stereo unspecified) gave MrgX1 PAM inactive, MrgX1 antag inactive, RGS4 inh inactive, MrgX1 agonist inactive and RGS4 pot inactive.
`COc1ccc(NC(C)(C)c2nnnn2-c2c(C)cccc2C)cc1` gave MrgX1 PAM 6.56*, MrgX1 antag inactive, RGS4 inh inactive, MrgX1 agonist inactive, RGS4 pot inactive, MrgX1 PAM conf inactive, HEK293 Ca flux inactive, HEK293 Ca counter inactive and HEK293 Ca cntr2 inactive.
For CCNc1nc2[nH]c(=O)c3c(c2s1)OC(N)=C(C#N)C3c1ccc(C)cc1 (stereo unspecified) the results were MrgX1 PAM 15.9*, MrgX1 antag inactive, RGS4 inh inactive, MrgX1 agonist inactive, RGS4 pot inactive, MrgX1 PAM conf inactive, HEK293 Ca flux inactive, HEK293 Ca counter inactive and HEK293 Ca cntr2 51.4*.
CCN1CCN(Cc2ccc(NC(=O)c3ccc(C)c(NC(=O)c4ccno4)c3)cc2C(F)(F)F)CC1 was read as MrgX1 PAM inactive, MrgX1 antag inactive, RGS4 inh inactive, MrgX1 agonist inactive and RGS4 pot inactive.
O=c1[nH]c(Nc2ccccc2Cl)cc2ccccc12 was read as MrgX1 PAM 8.05*, MrgX1 antag inactive, RGS4 inh inactive, MrgX1 agonist inactive, RGS4 pot inactive, MrgX1 PAM conf inactive, HEK293 Ca flux inactive, HEK293 Ca counter inactive and HEK293 Ca cntr2 inactive.
Screening Cc1nc2cc(Cl)ccc2n1-c1ccccc1 returned MrgX1 PAM 15.9*, MrgX1 antag inactive, RGS4 inh inactive, MrgX1 agonist inactive, RGS4 pot inactive, MrgX1 PAM conf inactive, HEK293 Ca flux inactive, HEK293 Ca counter inactive and HEK293 Ca cntr2 inactive.
Screening Cc1ccn2c(=O)c(C(=O)NC3CCCCC3C)c(O)nc2c1 (stereo unspecified) returned MrgX1 PAM 9.32*, MrgX1 antag inactive, RGS4 inh inactive, MrgX1 agonist inactive, RGS4 pot inactive, MrgX1 PAM conf inactive, HEK293 Ca flux inactive, HEK293 Ca counter inactive and HEK293 Ca cntr2 inactive.
Screening COc1ccc(S(=O)(=O)NCc2ccccn2)cc1NC(=O)c1ccccc1C returned MrgX1 PAM inactive, MrgX1 antag inactive, RGS4 inh inactive, MrgX1 agonist inactive and RGS4 pot inactive.
For CCN(CC)S(=O)(=O)c1c(OC)cc(C)c(Cl)c1C the results were MrgX1 PAM 10.1*, MrgX1 antag inactive, RGS4 inh inactive, MrgX1 agonist inactive, RGS4 pot inactive, MrgX1 PAM conf inactive, HEK293 Ca flux inactive, HEK293 Ca counter inactive and HEK293 Ca cntr2 inactive.
Screening CC1CCCC(C)N1C(=O)c1cc(-c2ccc3c(c2)OCO3)on1 (stereo unspecified) returned MrgX1 PAM 11.5*, MrgX1 antag inactive, RGS4 inh inactive, MrgX1 agonist inactive, RGS4 pot inactive, MrgX1 PAM conf inactive, HEK293 Ca flux inactive, HEK293 Ca counter inactive and HEK293 Ca cntr2 inactive.
For Nc1ccc2nc(SCc3cccc(F)c3)sc2c1 the results were MrgX1 PAM 9.18*, MrgX1 antag inactive, RGS4 inh inactive, MrgX1 agonist inactive, RGS4 pot inactive, MrgX1 PAM conf inactive, HEK293 Ca flux inactive, HEK293 Ca counter inactive and HEK293 Ca cntr2 inactive.
For Cc1nc2ccc3nc(NC(=O)C4COc5ccccc5O4)sc3c2s1 (stereo unspecified) the results were MrgX1 PAM 8.05*, MrgX1 antag inactive, RGS4 inh inactive, MrgX1 agonist inactive, RGS4 pot inactive, MrgX1 PAM conf 7.8%*, HEK293 Ca flux inactive, HEK293 Ca counter inactive and HEK293 Ca cntr2 inactive.
`COCc1cc(Sc2ccc(Br)cc2)nc(-c2ccccc2)n1` gave MrgX1 PAM 8.87*, MrgX1 antag inactive, RGS4 inh inactive, MrgX1 agonist inactive, RGS4 pot inactive, MrgX1 PAM conf inactive, HEK293 Ca flux inactive, HEK293 Ca counter inactive and HEK293 Ca cntr2 inactive.
`CCOc1cccc(NC(=O)CSc2nncn2N)c1` gave MrgX1 PAM 7.38*, MrgX1 antag inactive, RGS4 inh inactive, MrgX1 agonist inactive, RGS4 pot inactive, MrgX1 PAM conf inactive, HEK293 Ca flux inactive, HEK293 Ca counter inactive and HEK293 Ca cntr2 inactive.
`CCn1c(=O)c([N+](=O)[O-])c(NCCCn2ccnc2)c2ccccc21` gave MrgX1 PAM inactive, MrgX1 antag inactive, RGS4 inh inactive, MrgX1 agonist inactive and RGS4 pot inactive.
